Consider 2 compounds from ChEMBL document CHEMBL4699498 (J Med Chem, 2020).

The test system of data set [1] is MDA-MB-436. The data set can be described thus: Antiproliferative activity against human MDA-MB-436 cells assessed as cell growth inhibition incubated for 7 days by CCK-8 assay. The following applies: MDA-MB-436, 168 h. Type of data set: functional, cell-based. A digest of the protocol:
(§1)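 Cells were sub-cultured at least twice and seeded for 24 h before dosing. Compounds came from 10 mM DMSO stocks, given as 10 points of 3-fold serial dilution starting at 10-20 μM. Incubation was about 7 days (Capan-1 13 days) at 37 °C, 5% CO2. Read-out was CCK-8 absorbance at 450 nm, as % growth versus DMSO wells (duplicate wells). IC50 was fitted by nonlinear regression; three independent experiments.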
On the technique in general: Tetrazolium dyes change colour on reduction, which living cells bring about.

Data set [2] relates to CAPAN-1. The data set can be described thus: Antiproliferative activity against human CAPAN-1 cells assessed as cell growth inhibition incubated for 13 days by CCK-8 assay. Type of data set: functional, cell-based. The following applies: CAPAN-1, 312 h. The method, boiled down: as §1
The next data set has as its system PC-3. The experiment in a line: Antiproliferation activity against human PC-3 assessed as cell growth inhibition incubated for 7 days by CCK-8 assay. Type of data set: functional, cell-based. The following applies: time 7.0 day. A digest of the protocol: as §1
The subject of another data set is HCC1937. The data set can be described thus: Antiproliferation activity against human HCC1937 assessed as cell growth inhibition incubated for 7 days by CCK-8 assay. Format: functional, cell-based. The following applies: time 7.0 day. The method, boiled down:
as §1

The test system of another data set is CWR22R. The data set can be described thus: Antiproliferation activity against human 22Rv1 assessed as cell growth inhibition incubated for 7 days by CCK-8 assay. Format: functional, cell-based. The following applies: time 7.0 day. The method, boiled down:
as §1

In a further data set the test system is MDA-MB-468. The experiment in a line: Antiproliferation activity against human MDA-MB-468 assessed as cell growth inhibition incubated for 7 days by CCK-8 assay. Type of data set: functional, cell-based. To be noted: time 7.0 day. The method, boiled down: as §1
The test system of the next data set is LNCaP. The data set can be described thus: Antiproliferation activity against human LNCAP assessed as cell growth inhibition incubated for 7 days by CCK-8 assay. Type of data set: functional, cell-based. To be noted: time 7.0 day. A digest of the protocol:
as §1

Data set [3] concerns SW-620. The experiment in a line: Antiproliferation activity against human SW620 assessed as cell growth inhibition incubated for 7 days by CCK-8 assay. To be noted: time 7.0 day. Format: functional, cell-based. A digest of the protocol:
as §1

For another data set, the system named is MDA-MB-231. The experiment in a line: Antiproliferation activity against human MDA-MB-231 assessed as cell growth inhibition incubated for 7 days by CCK-8 assay. Format: functional, cell-based. The following applies: time 7.0 day. A digest of the protocol: as §1
Data set [4] deals with MDA-MB-436. The experiment in a line: Induction of DNA damage in human MDA-MB-436 cells assessed as increase in gammaH2AX foci formation incubated for 24 hrs by Western blot analysis. Format: functional, cell-based. The following applies: dose microM 0.1-10, time 24.0 hrs. A digest of the protocol:
(§2)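 MDA-MB-436 (BRCA1-/-) or Capan-1 (BRCA2-/-) cells were treated 24 h at the indicated concentrations. Lysis was in RIPA buffer with protease inhibitors, and 20-30 μg protein was run on SDS-PAGE. Blots were probed for γH2AX, with β-tubulin as the loading control, and detected by ECL.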
In general terms: Immunoblotting shows a protein as a band on a membrane.

In data set [5] the test system is CAPAN-1. The data set can be described thus: Induction of DNA damage in human Capan1 cells assessed as increase in gammaH2AX foci formation incubated for 24 hrs by Western blot analysis. Format: functional, cell-based. The following applies: dose microM 0.1-10, time 24.0 hrs. A digest of the protocol:
as §2

Data set [6] relates to CAPAN-1. The experiment in a line: Antitumor activity against CAPAN-1 cells xenografted in Balb/c mouse assessed as tumor growth inhibition at 100 mg/kg, po qd administered for 21 days. Type of data set: functional, organism-based. The following applies: time 21.0 day. A digest of the protocol:
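Male BALB/c nude mice (5-6 weeks old) carried subcutaneous Capan-1 xenografts (5×10^6 cells, right armpit). At ~150 mm³ they were randomized (6 per group). Dosing was 100 mg/kg by oral gavage daily for 21 days, or 25 mg/kg intraperitoneally 5 times a week for 3 weeks. Vehicle was 5% DMSO/20% PEG400/10% Cremophor EL/65% saline. Tumor volume was (length/2)×width², measured 2-3 times weekly.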

Data set [7] can be described thus: Acute toxicity in Balb/c mouse xenografted with SW-620 cells assessed as mean weight loss at 10 mg/kg, po qd administered for 5 days in presence of TMZ measured on day 9 relative to control. Type of data set: organism-based. To be noted: in vivo, 216 h. The method, boiled down:
(§3)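 Male BALB/c nude mice carried SW620 xenografts (6×10^6 cells s.c.), randomized at ~150 mm³ (6 per group). TMZ 50 mg/kg was given orally once daily on days 0-4, 45 min after the partner drug. Partners were 5 or 10 mg/kg intraperitoneally or 10 mg/kg by oral gavage, daily for 5 days. Vehicle was 5% DMSO/20% PEG400/10% Cremophor EL/65% saline. Tumor volume and body weight were recorded 2-3 times weekly.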

Data set [8] deals with SW-620. The data set can be described thus: Potentiation of TMZ induced antitumor activity against SW-620 cells xenografted in Balb/c mouse assessed as tumor growth suppression at 10 mg/kg, po qd administered for 5 days. Format: functional, organism-based. The following applies: time 5.0 day. A digest of the protocol: as §3
A short description of data set [9]: Acute toxicity in Balb/c mouse xenografted with Capan1 cells assessed as lethality at 100 mg/kg, po qd administered for 5 days in presence of cisplatin. Format: organism-based. To be noted: in vivo, 120 h, time 5 day. A digest of the protocol: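 Male BALB/c nude mice (5–6 weeks) carried s.c. Capan-1 xenografts (5×10^6 cells, right armpit) and were randomised at about 150 mm³, 6 per group. The agent was given once daily on days 0–4, by oral gavage or i.p., in DMSO/PEG400/Cremophor EL/saline vehicle. Cisplatin 6 mg/kg in saline was given i.p. on day 2, 45 min after the agent. Body weight was recorded 2–3 times weekly.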

Data set [10] can be described thus: Acute toxicity in Balb/c mouse xenografted with SW-620 cells assessed as lethality at 10 mg/kg, po qd administered for 5 days in presence of TMZ. To be noted: in vivo, 120 h, time 5 day. Format: organism-based. The method, boiled down:
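In male BALB/c nude mice (5–6 weeks), s.c. SW620 xenografts (6×10^6 cells, right armpit) were grown to about 150 mm³, then randomised, 6 per group. The agent was given once daily for 5 days, orally or i.p., in 5% DMSO/20% PEG400/10% Cremophor EL/65% saline. TMZ 50 mg/kg was given orally once daily for 5 days from day 0, 45 min after the agent. Body weight was measured 2–3 times weekly.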

Data set [11] deals with SW-620. The data set can be described thus: Antitumor activity against SW-620 cells xenografted in Balb/c mouse assessed as tumor growth suppression at 50 mg/kg, po administered once daily for 5 days. Format: functional, organism-based. The following applies: time 5.0 day. The method, boiled down: as §3
Data set [12] is described as follows: Acute toxicity in Balb/c mouse xenografted with SW-620 cells assessed as mean weight loss at 50 mg/kg, po qd administered for 5 days measured on day 6 relative to control. Type of data set: organism-based. To be noted: in vivo, 144 h, time 6 day.

Activity calls are given as the source filed them. The calls are words filed in the database; no cut-off is given here.

On to `O=C(c1cc(Cc2n[nH]c(=O)c3ccccc23)ccc1F)N1CCN(C(=O)C2CC2)CC1` [OLAPARIB], for which the values for the half-inhibitory concentration (IC50) with MDA-MB-436 [1] and in the data set with CAPAN-1 [2] were 0.018 µM and 0.027 µM, respectively. The outcome in the data set with PC-3, with HCC1937, with CWR22R, in the data set on MDA-MB-468, in the data set with LNCaP and with SW-620 [3] was Active. In addition, the outcome in the data set with MDA-MB-231, in the data set on MDA-MB-436 [4], with CAPAN-1 [5], in the data set with CAPAN-1 [6] and with SW-620 [8] was Active. Besides, the Activity in data set [7] was 15%; in [9], “Non-Toxic”; in data set [10], “Non-Toxic”.
As for `Cn1nnc2c(C(N)=O)ncn2c1=O` [TEMOZOLOMIDE], the result in the data set with SW-620 [11] was Active. Also, in [12], the Activity is on record as 9%.
